Experiment [1] concerns the target Tyrosine-protein kinase ABL2 (Homo sapiens) (UniProt P42684). Nature of the experiment: Binding affinity to wild-type human ABL2 (A248 to G542 residues) expressed in Escherichia coli BL21 at 1 uM by Kinomescan method relative to control.
The target in experiment [2] is Ribosomal protein S6 kinase alpha-1 (Homo sapiens) (UniProt Q15418). Nature of the experiment: Binding affinity to wild-type human partial length N-terminal RSK1 Kinase domain 1 (M1 to E388 residues) expressed in Escherichia coli BL21 at 1 uM by Kinomescan method relative to control.
For experiment [3], the target named is Receptor tyrosine-protein kinase erbB-3 (Homo sapiens) (UniProt P21860). Nature of the experiment: Binding affinity to wild-type human partial length ERBB3 (G684 to A987 residues) expressed in HEK293 cells at 1 uM by Kinomescan method relative to control. Type of experiment: cell-based.
Experiment [4] addresses CDK4/Cyclin D3 (Homo sapiens) (UniProt P11802+P30281). The experiment is described as follows: Binding affinity to wild-type human full length CDK4/cyclinD3 (M1 to E303 residues) expressed in HEK293 cells at 1 uM by Kinomescan method relative to control. In kind it is cell-based.
Experiment [5] addresses Ephrin type-B receptor 4 (Homo sapiens) (UniProt P54760). Nature of the experiment: Binding affinity to wild-type human partial length EPHB4 (H585 to G892 residues) expressed in Escherichia coli BL21 at 1 uM by Kinomescan method relative to control.
Experiment [6] deals with Ribosomal protein S6 kinase alpha-5 (Homo sapiens) (UniProt O75582). The experiment is described as follows: Binding affinity to wild-type human partial length C-terminal RPS6KA5 kinase domain 2 (V390 to T718 residues) expressed in Escherichia coli BL21 at 1 uM by Kinomescan method relative to control.
Experiment [7] deals with T1, Aurora kinase C (Homo sapiens, UniProt Q9UQB9).
T1 sequence (Q9UQB9 whole entry): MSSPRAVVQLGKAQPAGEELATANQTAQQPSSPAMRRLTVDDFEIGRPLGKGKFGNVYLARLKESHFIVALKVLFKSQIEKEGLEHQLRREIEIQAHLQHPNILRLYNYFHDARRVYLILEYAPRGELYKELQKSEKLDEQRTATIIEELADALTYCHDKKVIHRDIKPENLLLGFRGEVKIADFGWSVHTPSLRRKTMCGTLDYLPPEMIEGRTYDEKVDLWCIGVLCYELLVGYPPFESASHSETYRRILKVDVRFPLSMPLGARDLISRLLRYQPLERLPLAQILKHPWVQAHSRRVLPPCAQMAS
Nature of the experiment: Inhibition of recombinant full length GST-tagged human Aurora C expressed in baculovirus expression system by Z'LYTE assay. A digest of the protocol: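 Biochemical IC50 from a Z'LYTE kinase assay, with ATP at the Km for each kinase. Values are reported with standard error.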

Experiment [8] concerns the target AP2-associated protein kinase 1 (Homo sapiens) (UniProt Q2M2I8). The experiment is described as follows: Binding affinity to human wild-type AAK1 (G25 to L333 residues) expressed in Escherichia coli BL21 at 1 uM by Kinomescan method relative to control.
Experiment [9] concerns the target Myosin light chain kinase 2, skeletal/cardiac muscle (Homo sapiens) (UniProt Q9H1R3). Nature of the experiment: Binding affinity to wild-type human partial length MYLK2 (D258 to K570 residues) expressed in Escherichia coli BL21 at 1 uM by Kinomescan method relative to control.
Experiment [10] addresses Mitogen-activated protein kinase kinase kinase kinase 5 (Homo sapiens) (UniProt Q9Y4K4). The experiment is described as follows: Binding affinity to wild-type human partial length MAP4K5 (M1 to P297 residues) expressed in Escherichia coli BL21 at 1 uM by Kinomescan method relative to control.
Experiment [11] addresses Phosphatidylinositol 4,5-bisphosphate 3-kinase catalytic subunit gamma isoform (Homo sapiens) (UniProt P48736). The experiment is described as follows: Binding affinity to wild-type human partial length PIK3CG (S144 to A1102 residues) expressed in HEK293 cells at 1 uM by Kinomescan method relative to control. Type of experiment: cell-based.
For experiment [12], the system named is Proto-oncogene tyrosine-protein kinase receptor Ret (Homo sapiens), P07949 [V804M]. Nature of the experiment: Binding affinity to human partial length RET V804M mutant (E713 to D1014 residues) expressed in Escherichia coli BL21 at 1 uM by Kinomescan method relative to control.
In experiment [13] the target is Serine/threonine-protein kinase Nek5 (Homo sapiens) (UniProt Q6P3R8). The experiment is described as follows: Binding affinity to wild-type human partial length NEK5 (M1 to M279 residues) expressed in Escherichia coli BL21 at 1 uM by Kinomescan method relative to control.
Experiment [14] deals with Wee1-like protein kinase 2 (Homo sapiens) (UniProt P0C1S8). Nature of the experiment: Binding affinity to wild-type human partial length WEE2 (M204 to K492 residues) expressed in Escherichia coli BL21 at 1 uM by Kinomescan method relative to control.
For experiment [15], the target named is Dual specificity mitogen-activated protein kinase kinase 1 (Homo sapiens) (UniProt Q02750). The experiment is described as follows: Binding affinity to wild-type human full length MEK1 (M1 to V393 residues) expressed in HEK293 cells at 1 uM by Kinomescan method relative to control. Type of experiment: cell-based. A digest of the protocol: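 Run as one kinome-wide competition binding panel with each compound at a single fixed concentration. Results were plotted as a kinome-wide selectivity map.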

The target of experiment [16] is Tyrosine-protein kinase Srms (Homo sapiens) (UniProt Q9H3Y6). Nature of the experiment: Binding affinity to wild-type human partial length SRMS (L208 to P488 residues) expressed in HEK293 cells at 1 uM by Kinomescan method relative to control. In kind it is cell-based.
Experiment [17] addresses Non-receptor tyrosine-protein kinase TYK2 (Homo sapiens) (UniProt P29597). The experiment is described as follows: Binding affinity to wild-type human partial length TYK2 JH1 catalytic domain (V877 to C1187 residues) expressed in HEK293 cells at 1 uM by Kinomescan method relative to control. Type of experiment: cell-based.
The target in experiment [18] is Interleukin-1 receptor-associated kinase 3 (Homo sapiens) (UniProt Q9Y616). The experiment is described as follows: Binding affinity to wild-type human partial length IRAK3 (V147 to E596 residues) expressed in Escherichia coli BL21 at 1 uM by Kinomescan method relative to control.
The test system of experiment [19] is Receptor-type tyrosine-protein kinase FLT3 (Homo sapiens), P36888 [R834Q]. The experiment is described as follows: Binding affinity to human partial length FLT3 R834Q mutant (V592 to Y969 residues) expressed in HEK293 cells at 1 uM by Kinomescan method relative to control. In kind it is cell-based.
Experiment [20] addresses Serine/threonine-protein kinase 17A (Homo sapiens) (UniProt Q9UEE5). The experiment is described as follows: Binding affinity to wild-type human partial length DRAK1 (R32 to E363 residues) expressed in Escherichia coli BL21 at 1 uM by Kinomescan method relative to control.
For experiment [21], the target named is Serine/threonine-protein kinase Sgk3 (Homo sapiens) (UniProt Q96BR1). The experiment is described as follows: Binding affinity to wild-type human partial length SGK3 (M119 to L496 residues) expressed in HEK293 cells at 1 uM by Kinomescan method relative to control. Type of experiment: cell-based.
For experiment [22], the target named is Serine/threonine-protein kinase PAK 1 (Homo sapiens) (UniProt Q13153). The experiment is described as follows: Binding affinity to wild-type human partial length PAK1 (S149 to H545 residues) expressed in Escherichia coli BL21 at 1 uM by Kinomescan method relative to control.
Experiment [23] has as its target Tyrosine-protein kinase Lck (Homo sapiens) (UniProt P06239). Nature of the experiment: Binding affinity to wild-type human partial length LCK (R207 to P509 residues) expressed in Escherichia coli BL21 at 1 uM by Kinomescan method relative to control.

Sequence of Serine/threonine-protein kinase PAK 1 (Homo sapiens) (Q13153 whole entry, the tested form may be a part): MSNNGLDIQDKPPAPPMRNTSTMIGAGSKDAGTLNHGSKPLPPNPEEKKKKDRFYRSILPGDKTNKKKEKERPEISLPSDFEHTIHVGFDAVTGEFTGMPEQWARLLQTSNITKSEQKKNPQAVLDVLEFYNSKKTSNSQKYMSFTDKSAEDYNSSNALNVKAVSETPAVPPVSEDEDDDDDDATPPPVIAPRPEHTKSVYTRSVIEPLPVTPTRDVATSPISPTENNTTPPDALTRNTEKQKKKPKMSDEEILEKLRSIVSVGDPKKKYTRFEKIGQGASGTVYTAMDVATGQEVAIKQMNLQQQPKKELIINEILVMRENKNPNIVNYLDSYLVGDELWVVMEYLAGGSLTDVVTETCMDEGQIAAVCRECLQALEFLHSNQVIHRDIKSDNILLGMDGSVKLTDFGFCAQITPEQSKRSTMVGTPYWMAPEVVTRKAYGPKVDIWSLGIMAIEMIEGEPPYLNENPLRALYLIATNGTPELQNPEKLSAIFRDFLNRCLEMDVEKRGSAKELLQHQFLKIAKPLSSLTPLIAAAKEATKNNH
Sequence of Proto-oncogene tyrosine-protein kinase receptor Ret (Homo sapiens), P07949 [V804M] (P07949 whole entry V804M, the tested form may be a part): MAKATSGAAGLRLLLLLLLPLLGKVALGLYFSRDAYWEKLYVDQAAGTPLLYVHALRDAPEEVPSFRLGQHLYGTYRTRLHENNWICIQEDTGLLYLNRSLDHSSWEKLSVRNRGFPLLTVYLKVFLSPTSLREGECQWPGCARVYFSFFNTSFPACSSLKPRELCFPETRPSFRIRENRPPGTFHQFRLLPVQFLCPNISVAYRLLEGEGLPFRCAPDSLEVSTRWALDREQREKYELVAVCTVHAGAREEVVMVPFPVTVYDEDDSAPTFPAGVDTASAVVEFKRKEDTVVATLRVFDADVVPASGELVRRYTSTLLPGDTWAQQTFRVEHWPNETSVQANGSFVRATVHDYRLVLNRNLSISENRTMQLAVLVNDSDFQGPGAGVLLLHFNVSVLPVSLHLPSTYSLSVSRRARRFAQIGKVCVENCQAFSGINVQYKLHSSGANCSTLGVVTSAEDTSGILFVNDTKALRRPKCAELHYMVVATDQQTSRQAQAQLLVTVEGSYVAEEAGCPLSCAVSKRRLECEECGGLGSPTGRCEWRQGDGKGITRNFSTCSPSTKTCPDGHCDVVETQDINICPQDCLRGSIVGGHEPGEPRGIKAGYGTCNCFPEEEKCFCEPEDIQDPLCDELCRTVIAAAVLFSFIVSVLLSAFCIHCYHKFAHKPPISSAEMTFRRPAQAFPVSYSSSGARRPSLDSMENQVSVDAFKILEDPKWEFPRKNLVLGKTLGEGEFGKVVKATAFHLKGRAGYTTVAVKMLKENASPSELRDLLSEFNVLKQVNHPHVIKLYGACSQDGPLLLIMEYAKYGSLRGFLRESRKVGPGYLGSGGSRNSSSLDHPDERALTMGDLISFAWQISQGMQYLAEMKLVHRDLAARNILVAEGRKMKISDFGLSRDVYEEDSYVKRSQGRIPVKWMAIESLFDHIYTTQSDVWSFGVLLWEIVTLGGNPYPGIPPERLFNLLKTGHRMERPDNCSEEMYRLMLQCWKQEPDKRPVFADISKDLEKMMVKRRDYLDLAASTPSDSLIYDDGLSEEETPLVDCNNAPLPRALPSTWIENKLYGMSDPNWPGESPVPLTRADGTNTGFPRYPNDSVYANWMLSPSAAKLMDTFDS
Sequence of Tyrosine-protein kinase Srms (Homo sapiens) (Q9H3Y6 whole entry, the tested form may be a part): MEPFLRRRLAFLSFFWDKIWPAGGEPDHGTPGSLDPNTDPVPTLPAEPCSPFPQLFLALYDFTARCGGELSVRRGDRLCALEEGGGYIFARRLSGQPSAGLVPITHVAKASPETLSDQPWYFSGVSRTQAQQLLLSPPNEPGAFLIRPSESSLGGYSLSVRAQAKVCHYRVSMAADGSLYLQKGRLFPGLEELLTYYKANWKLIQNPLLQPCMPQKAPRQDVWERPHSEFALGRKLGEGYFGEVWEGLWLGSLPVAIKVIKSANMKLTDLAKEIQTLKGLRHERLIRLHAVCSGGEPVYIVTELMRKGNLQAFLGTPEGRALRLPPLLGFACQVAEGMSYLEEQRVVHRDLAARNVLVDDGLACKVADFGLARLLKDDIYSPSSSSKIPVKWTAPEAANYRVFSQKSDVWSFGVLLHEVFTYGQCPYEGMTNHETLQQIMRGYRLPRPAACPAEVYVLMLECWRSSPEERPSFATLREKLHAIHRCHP
Sequence of Dual specificity mitogen-activated protein kinase kinase 1 (Homo sapiens) (Q02750 whole entry, the tested form may be a part): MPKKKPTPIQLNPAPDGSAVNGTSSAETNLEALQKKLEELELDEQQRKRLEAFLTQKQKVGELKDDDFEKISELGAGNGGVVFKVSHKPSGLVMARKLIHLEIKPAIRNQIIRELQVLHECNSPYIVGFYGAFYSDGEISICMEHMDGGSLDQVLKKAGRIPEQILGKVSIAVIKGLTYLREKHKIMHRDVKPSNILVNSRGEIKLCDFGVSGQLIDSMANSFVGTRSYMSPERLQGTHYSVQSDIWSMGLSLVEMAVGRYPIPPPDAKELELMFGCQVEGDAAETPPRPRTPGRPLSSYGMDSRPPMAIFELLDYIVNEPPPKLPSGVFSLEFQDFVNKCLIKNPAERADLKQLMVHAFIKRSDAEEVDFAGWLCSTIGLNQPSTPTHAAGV
Sequence of Mitogen-activated protein kinase kinase kinase kinase 5 (Homo sapiens) (Q9Y4K4 whole entry, looked up, the tested form may be a part, canonical isoform): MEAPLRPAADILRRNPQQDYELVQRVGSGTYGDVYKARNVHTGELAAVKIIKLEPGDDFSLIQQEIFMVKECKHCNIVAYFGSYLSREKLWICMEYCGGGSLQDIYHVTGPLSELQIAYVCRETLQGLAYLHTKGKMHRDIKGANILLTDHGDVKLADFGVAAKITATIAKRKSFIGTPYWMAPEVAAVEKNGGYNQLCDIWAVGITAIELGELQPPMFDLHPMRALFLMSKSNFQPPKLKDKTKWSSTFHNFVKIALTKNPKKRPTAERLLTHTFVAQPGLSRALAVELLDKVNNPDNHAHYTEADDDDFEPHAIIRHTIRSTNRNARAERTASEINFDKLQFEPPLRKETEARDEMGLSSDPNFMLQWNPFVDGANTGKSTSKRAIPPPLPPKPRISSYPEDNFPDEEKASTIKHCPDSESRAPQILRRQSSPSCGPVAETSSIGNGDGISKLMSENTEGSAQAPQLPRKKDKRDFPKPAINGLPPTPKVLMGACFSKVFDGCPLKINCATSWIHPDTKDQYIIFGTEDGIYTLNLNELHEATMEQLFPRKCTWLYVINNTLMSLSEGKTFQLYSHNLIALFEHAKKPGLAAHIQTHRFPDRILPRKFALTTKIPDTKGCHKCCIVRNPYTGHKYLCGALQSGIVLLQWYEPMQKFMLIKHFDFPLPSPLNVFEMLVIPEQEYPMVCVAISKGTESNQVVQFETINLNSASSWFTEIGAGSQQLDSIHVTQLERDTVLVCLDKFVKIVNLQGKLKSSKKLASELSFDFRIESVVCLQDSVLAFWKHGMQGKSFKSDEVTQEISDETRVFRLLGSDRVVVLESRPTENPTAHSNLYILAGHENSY
Sequence of Tyrosine-protein kinase ABL2 (Homo sapiens) (P42684 whole entry, the tested form may be a part): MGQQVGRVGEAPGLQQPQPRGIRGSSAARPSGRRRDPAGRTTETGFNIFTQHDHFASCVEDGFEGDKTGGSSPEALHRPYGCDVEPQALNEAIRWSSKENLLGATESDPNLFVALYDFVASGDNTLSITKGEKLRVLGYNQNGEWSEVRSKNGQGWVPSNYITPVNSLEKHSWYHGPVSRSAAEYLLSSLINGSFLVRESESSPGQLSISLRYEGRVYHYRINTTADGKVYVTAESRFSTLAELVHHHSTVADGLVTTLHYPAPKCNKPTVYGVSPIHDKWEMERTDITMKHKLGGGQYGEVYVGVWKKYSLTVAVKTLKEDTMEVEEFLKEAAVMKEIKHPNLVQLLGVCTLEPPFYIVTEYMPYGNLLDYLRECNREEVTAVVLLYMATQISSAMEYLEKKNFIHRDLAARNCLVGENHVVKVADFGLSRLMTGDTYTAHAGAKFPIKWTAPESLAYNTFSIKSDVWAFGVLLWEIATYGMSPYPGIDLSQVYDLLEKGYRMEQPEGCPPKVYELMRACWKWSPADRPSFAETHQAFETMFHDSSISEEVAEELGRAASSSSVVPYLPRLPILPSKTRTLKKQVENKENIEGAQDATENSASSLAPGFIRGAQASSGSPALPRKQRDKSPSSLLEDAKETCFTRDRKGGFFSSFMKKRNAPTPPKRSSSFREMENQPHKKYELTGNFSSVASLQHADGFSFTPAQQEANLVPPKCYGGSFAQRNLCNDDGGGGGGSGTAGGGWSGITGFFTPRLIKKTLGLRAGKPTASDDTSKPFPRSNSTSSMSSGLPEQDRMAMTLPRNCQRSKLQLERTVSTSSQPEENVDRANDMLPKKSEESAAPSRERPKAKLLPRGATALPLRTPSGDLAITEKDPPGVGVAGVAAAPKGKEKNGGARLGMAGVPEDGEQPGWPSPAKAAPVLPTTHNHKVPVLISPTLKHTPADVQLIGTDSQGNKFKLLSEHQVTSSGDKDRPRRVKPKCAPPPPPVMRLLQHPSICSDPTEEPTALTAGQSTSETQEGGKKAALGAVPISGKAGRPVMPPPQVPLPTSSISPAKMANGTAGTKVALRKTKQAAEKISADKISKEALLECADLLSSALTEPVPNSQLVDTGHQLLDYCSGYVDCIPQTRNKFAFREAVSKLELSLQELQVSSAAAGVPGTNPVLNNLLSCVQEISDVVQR
Sequence of Serine/threonine-protein kinase 17A (Homo sapiens) (Q9UEE5 whole entry, the tested form may be a part): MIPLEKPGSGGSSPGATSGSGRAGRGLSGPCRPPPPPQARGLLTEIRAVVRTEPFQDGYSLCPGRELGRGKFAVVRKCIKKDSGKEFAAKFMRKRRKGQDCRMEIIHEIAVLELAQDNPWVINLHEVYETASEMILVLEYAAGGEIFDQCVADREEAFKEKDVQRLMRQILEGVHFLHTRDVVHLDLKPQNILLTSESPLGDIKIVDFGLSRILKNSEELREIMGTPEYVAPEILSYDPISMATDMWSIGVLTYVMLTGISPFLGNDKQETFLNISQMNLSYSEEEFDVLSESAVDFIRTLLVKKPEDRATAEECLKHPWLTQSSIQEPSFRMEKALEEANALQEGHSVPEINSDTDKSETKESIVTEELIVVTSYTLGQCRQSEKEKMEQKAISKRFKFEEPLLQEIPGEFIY

For the compound `CCC(=O)Nc1ccc(C(=O)Nc2ccc(Nc3ncc4c(n3)N(C)c3ccc(C)cc3C(=O)N4C)cc2)cc1`, the Activity in experiment [1] came out at 78%; in [2] it was 94%; in [3] it was 85%; in experiment [4] it was 85%; in experiment [5] it was 100%; in experiment [6] it was 82%. For the same compound, the Activity was 100% in [8]; 56% in [9]; 100% in experiment [10]; 20% in experiment [11]; 70% in experiment [12]; 86% in experiment [13]. Moreover, the Activity in experiment [14] was determined as 97%; in experiment [15] it was 52%; in experiment [16], 89%; in experiment [17] it was 58%; in [18], 89%; in experiment [19], 86%. Further, the Activity is 100% in experiment [20], 81% in [21], 94% in experiment [22] and 86% in experiment [23]. In experiment [7], the IC50 stood at 53 nM.

Turning to `C=CC(=O)Nc1ccc(C(=O)Nc2ccc(Nc3ncc4c(n3)N(C)c3ccc(C)cc3C(=O)N4C)cc2)cc1`, the Activity in experiment [1] is 95%; in [2], 100%; in [3], 81%; in experiment [4], 100%; in experiment [5], 95%; in experiment [6], 100%. Further, the Activity amounted to 99% in experiment [8]; 87% in experiment [9]; 100% in experiment [10]; 24% in experiment [11]; 68% in experiment [12]; 100% in [13]. Also, the Activity amounted to 100% in experiment [14]; 100% in experiment [15]; 73% in experiment [16]; 73% in [17]; 98% in experiment [18]; 98% in experiment [19]. Further, the Activity in experiment [20] came to 93%; in [21], 79%; in [22] it was 93%; in experiment [23], 90%. Further, the IC50 in experiment [7] was found to be 63 nM.

Broadly, the IC50 is the concentration needed to halve the response being measured.

For the origin of these results see ChEMBL document CHEMBL4184148 (Bioorg Med Chem Lett, 2017).
